Source: publication PMC11785078 (bioRxiv, 2025)

Assays:
cell culture = settings: ref [14] Iwasaki et al., 2014; cited from earlier work
mice = assay: Open field locomotor behavior; format: in vivo, male C57Bl/6J mice; settings: ICV 20 μg, 10-minute open field, vs vehicle, unpaired t-test P>0.05
Outline: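 Male C57Bl/6J mice, 8–10 weeks old, fitted under isoflurane with a right lateral ventricle ICV cannula and allowed one week of recovery. After 1 h habituation in a dim room with 60 dB white noise, mice received 20 µg test compound in 0.5 µL 50% DMSO/50% aCSF over 2 min, or vehicle alone. Open field test began 5 min later; total distance travelled was scored blind. Cannula placement was checked at necropsy.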

[1] = target: T1, Sigma 2 receptor (Transmembrane Protein 97 (TMEM97)) (Rattus norvegicus, UniProt Q5U3Y7); assay: PDSP radioligand competition-binding assay, sigma 2; settings: 10 μM (primary criterion)
T1 sequence (Q5U3Y7 1-176): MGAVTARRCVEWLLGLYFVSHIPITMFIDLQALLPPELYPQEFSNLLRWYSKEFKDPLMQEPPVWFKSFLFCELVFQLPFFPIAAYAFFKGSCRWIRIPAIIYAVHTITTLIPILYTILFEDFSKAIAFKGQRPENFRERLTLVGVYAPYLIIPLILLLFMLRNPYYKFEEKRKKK

[2] = tested on: MCF-7 estrogen receptor positive breast cancer cells; assay: MTT cytotoxicity assay, MCF-7; format: cell-based, human; settings: 72 h, 5% FBS
Outline: (§1)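 Cells plated at 5×10^3/well and attached overnight. Growth media were DMEM:F-12 (1:1) with 10% FBS for MDA-MB-231 and RPMI 1640 with 10% FBS for MCF-7. Test compound or DMSO vehicle applied for 72 h with 5% FBS. MTT added at 0.5 mg/mL final for 3 h at 37°C, 5% CO2, and formazan dissolved in DMSO. A570 read in three wells per condition and normalized to DMSO + 5% FBS. Mean ± SE of three experiments; one-way ANOVA with Bonferroni.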

[3] = tested on: MDA-MB-231 triple-negative breast cancer (TNBC) cells; assay: MTT cytotoxicity assay, MDA-MB-231; format: cell-based, human; settings: 72 h, 5% FBS
Outline: as §1

[4] = printed "15 M", mean of three experiments

maedamide
antitumor cytotoxicity (cell culture): only linear depsipeptide that exhibits antitumor cytotoxicity in cell culture

veraguamide C
effect on locomotor behavior (mice): no effect of veraguamide C on total distance traveled compared to vehicle
Primary: Percent Inhibition of Binding [1]: 65%
effect on viability / toxicity in MCF-7 (ER positive) cells ([2]; listed as veraguamide C): mild toxicity
cytotoxicity, MCF7 cells [2, 4]: 65%
effect on viability / toxicity in TNBC cells (words) [3]: selectively reduce viability
effect on viability / toxicity in TNBC cells (words) ([3]; listed as veraguamide C): similar, albeit minor, levels of toxicity
cytotoxicity, TNBC cells (MDA-MB-231) [3, 4]: 53%
